Results reported in ChEMBL document CHEMBL1155297, “Synthesis, antimicrobial and antioxidant activities of substituted pyrazoles, isoxazoles, pyrimidine and thioxopyrimidine derivatives” (2009).
In brackets after ≈: the same amount, converted by molar mass.

Legend:
Type in all cases: functional
Proteus vulgaris [1] = test: Antibacterial activity against Proteus vulgaris NCIM 2027 at 100 ug/disk after 24 hrs by agar disk diffusion method; conditions: NCIM 2027, 24 h, read-out: IZ
In short: (§1)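 Agar disc diffusion on nutrient agar plates pre-inoculated with each bacterium. Sterile 6 mm filter-paper discs were moistened with compound in DMSO at the stated per-disc amount. Plates were incubated at 37 °C, and the growth-inhibition zone diameter was read after 24 h. Each determination was run in triplicate, and the mean of three independent readings is reported.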

Fusarium solani [2] = test: Antifungal activity against Fusarium solani NCIM 1330 at 200 ug/disk after 48 hrs by agar disk diffusion method; conditions: NCIM 1330, 48 h, read-out: IZ
In short: (§2)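 Fungal disc diffusion on nutrient agar plates pre-inoculated with each fungus. 6 mm sterile paper discs carried the compound in DMSO at the stated amount per disc. Plates were held at 37 °C, and inhibition-zone diameter was measured after 48 h. Values are the mean of three independent triplicate readings.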

Staphylococcus aureus [3] = test: Antibacterial activity against Staphylococcus aureus NCIM 5021 at 100 ug/disk after 24 hrs by agar disk diffusion method; conditions: NCIM 5021, 24 h, read-out: IZ; in short: as §1
Aspergillus niger [4] = test: Antifungal activity against Aspergillus niger NCIM 596 after 48 hrs by microdilution susceptibility method; conditions: NCIM 596, 48 h
In short: (§3)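 Broth microdilution MIC; fungal suspensions were inoculated into wells containing compound dissolved in DMSO. Incubation was at 36 °C for 48 h. MIC was recorded as the lowest concentration with no turbidity. Ketoconazole was the reference antifungal.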

Proteus vulgaris [5] = test: Antibacterial activity against Proteus vulgaris NCIM 2027 after 24 hrs by microdilution susceptibility method; conditions: NCIM 2027, 24 h
In short: (§4)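 MIC by microdilution susceptibility; compounds in DMSO, bacterial suspensions inoculated into wells. Incubation was at 36 °C for 24 h. MIC is the lowest compound concentration showing no turbidity. Chloramphenicol served as reference antibacterial.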

Klebsiella pneumoniae [6] = test: Antibacterial activity against Klebsiella pneumoniae NCIM 2957 after 24 hrs by microdilution susceptibility method; conditions: NCIM 2957, 24 h; in short: as §4
Staphylococcus aureus [7] = test: Antibacterial activity against Staphylococcus aureus NCIM 5021 after 24 hrs by microdilution susceptibility method; conditions: NCIM 5021, 24 h; in short: as §4
Klebsiella pneumoniae [8] = test: Antibacterial activity against Klebsiella pneumoniae NCIM 2957 at 100 ug/disk after 24 hrs by agar disk diffusion method; conditions: NCIM 2957, 24 h, read-out: IZ; in short: as §1
Staphylococcus aureus [9] = test: Antibacterial activity against Staphylococcus aureus NCIM 5021 at 200 ug/disk after 24 hrs by agar disk diffusion method; conditions: NCIM 5021, 24 h, read-out: IZ; in short: as §1
Curvularia lunata [10] = test: Antifungal activity against Curvularia lunata NCIM 716 at 100 ug/disk after 48 hrs by agar disk diffusion method; conditions: NCIM 716, 48 h, read-out: IZ; in short: as §2
[11] = Antioxidant activity assessed as nitric oxide production at 100 uM after 120 mins by Griess reagent method
In short: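 Nitric oxide assay with Griess read-out. At intervals, 0.5 ml of incubation solution was mixed with 0.5 ml Griess reagent (1% sulfanilamide, 0.1% N-naphthylethylenediamine dihydrochloride, 2% o-phosphoric acid in water). The control received an equal amount of solvent and was handled identically.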

Fusarium solani [12] = test: Antifungal activity against Fusarium solani NCIM 1330 at 100 ug/disk after 48 hrs by agar disk diffusion method; conditions: NCIM 1330, 48 h, read-out: IZ; in short: as §2
Bacillus subtilis [13] = test: Antibacterial activity against Bacillus subtilis NCIM 2063 at 100 ug/disk after 24 hrs by agar disk diffusion method; conditions: NCIM 2063, 24 h, read-out: IZ; in short: as §1
Fusarium solani [14] = test: Antifungal activity against Fusarium solani NCIM 1330 after 48 hrs by microdilution susceptibility method; conditions: NCIM 1330, 48 h; in short: as §3
Curvularia lunata [15] = test: Antifungal activity against Curvularia lunata NCIM 716 at 200 ug/disk after 48 hrs by agar disk diffusion method; conditions: NCIM 716, 48 h, read-out: IZ; in short: as §2
Klebsiella pneumoniae [16] = test: Antibacterial activity against Klebsiella pneumoniae NCIM 2957 at 200 ug/disk after 24 hrs by agar disk diffusion method; conditions: NCIM 2957, 24 h, read-out: IZ; in short: as §1
Curvularia lunata [17] = test: Antifungal activity against Curvularia lunata NCIM 716 after 48 hrs by microdilution susceptibility method; conditions: NCIM 716, 48 h; in short: as §3
Bacillus subtilis [18] = test: Antibacterial activity against Bacillus subtilis NCIM 2063 at 200 ug/disk after 24 hrs by agar disk diffusion method; conditions: NCIM 2063, 24 h, read-out: IZ; in short: as §1
Bacillus subtilis [19] = test: Antibacterial activity against Bacillus subtilis NCIM 2063 after 24 hrs by microdilution susceptibility method; conditions: NCIM 2063, 24 h; in short: as §4
Proteus vulgaris [20] = test: Antibacterial activity against Proteus vulgaris NCIM 2027 at 200 ug/disk after 24 hrs by agar disk diffusion method; conditions: NCIM 2027, 24 h, read-out: IZ; in short: as §1
Aspergillus niger [21] = test: Antifungal activity against Aspergillus niger NCIM 596 at 100 ug/disk after 48 hrs by agar disk diffusion method; conditions: NCIM 596, 48 h, read-out: IZ; in short: as §2
Aspergillus niger [22] = test: Antifungal activity against Aspergillus niger NCIM 596 at 200 ug/disk after 48 hrs by agar disk diffusion method; conditions: NCIM 596, 48 h, read-out: IZ; in short: as §2
[23] = test system: Radical scavenging activity; test: Antioxidant activity assessed as DPPH free radical scavenging activity at 100 uM after 20 mins
In short: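 DPPH scavenging: compound solutions were added to DPPH in dioxane/ethanol and kept at ambient temperature for 20 min. Absorbance was read at 517 nm. The test–control difference was expressed as percent DPPH radical scavenging.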

MIC (Aspergillus niger [4])	MIC (Proteus vulgaris [5])	MIC (Klebsiella pneumoniae [6])	MIC (Staphylococcus aureus [7])	MIC (Fusarium solani [14])	MIC (Curvularia lunata [17])	MIC (Bacillus subtilis [19])	Structure (SMILES)	zone of inhibition at 100 µg/disc (Proteus vulgaris [1])	zone of inhibition at 200 µg/disc (Fusarium solani [2])	zone of inhibition at 100 µg/disc (Staphylococcus aureus [3])	zone of inhibition at 100 µg/disc (Klebsiella pneumoniae [8])	zone of inhibition at 200 µg/disc (Staphylococcus aureus [9])	zone of inhibition at 100 µg/disc (Curvularia lunata [10])	inhibition [11]	zone of inhibition at 100 µg/disc (Fusarium solani [12])	zone of inhibition at 100 µg/disc (Bacillus subtilis [13])	zone of inhibition at 200 µg/disc (Curvularia lunata [15])	zone of inhibition at 200 µg/disc (Klebsiella pneumoniae [16])	zone of inhibition at 200 µg/disc (Bacillus subtilis [18])	zone of inhibition at 200 µg/disc (Proteus vulgaris [20])	also measured
100 µg/mL (≈ 210 µM)	50 µg/mL (≈ 105 µM)	50 µg/mL (≈ 105 µM)	25 µg/mL (≈ 52.6 µM)	200 µg/mL (≈ 421 µM)	100 µg/mL (≈ 210 µM)	25 µg/mL (≈ 52.6 µM)	NC1=NN=C(N)C1C(CS(=O)(=O)c1ccc(Cl)cc1)S(=O)(=O)c1ccc(Cl)cc1 (centres undefined)	31 mm	39 mm	34 mm	30 mm	36 mm	34 mm	92.4%	35 mm	35 mm	38 mm	32 mm	37 mm	33 mm	zone of inhibition at 100 µg/disc (Aspergillus niger [21]): 32 mm; zone of inhibition at 200 µg/disc (Aspergillus niger [22]): 35 mm; inhibition [23]: 92.4%
200 µg/mL (≈ 496 µM)	100 µg/mL (≈ 248 µM)	100 µg/mL (≈ 248 µM)	100 µg/mL (≈ 248 µM)	200 µg/mL (≈ 496 µM)	200 µg/mL (≈ 496 µM)	100 µg/mL (≈ 248 µM)	NC1=NN=C(N)C1C(CC(=O)c1ccc(Cl)cc1)C(=O)c1ccc(Cl)cc1 (centres undefined)	25 mm	37 mm	31 mm	28 mm	33 mm	34 mm	90.7%	33 mm	28 mm	36 mm	30 mm	32 mm	28 mm	zone of inhibition at 100 µg/disc (Aspergillus niger [21]): 32 mm; zone of inhibition at 200 µg/disc (Aspergillus niger [22]): 33 mm; inhibition [23]: 91.7%
100 µg/mL (≈ 247 µM)	200 µg/mL (≈ 495 µM)	100 µg/mL (≈ 247 µM)	50 µg/mL (≈ 124 µM)	100 µg/mL (≈ 247 µM)	100 µg/mL (≈ 247 µM)	50 µg/mL (≈ 124 µM)	N=C1ON=C(N)C1C(CC(=O)c1ccc(Cl)cc1)C(=O)c1ccc(Cl)cc1 (centres undefined)	25 mm	35 mm	29 mm	25 mm	32 mm	32 mm	90.3%	33 mm	28 mm	34 mm	27 mm	30 mm	26 mm	zone of inhibition at 100 µg/disc (Aspergillus niger [21]): 26 mm; zone of inhibition at 200 µg/disc (Aspergillus niger [22]): 28 mm; inhibition [23]: 89.6%
